PMC3135172 (Cell, 2011)
One block for each molecule: values may come before it.

Legend:
BPTF PHD finger = assay: Binding of short H3K4me3 peptide in the absence of DNA; parameters: species or system human; details: Figure S2D
H4K12ac = assay: Enrichment of H4K12ac in cells cultured in trichostatin A; type: cell-based; details: Figure S7H
BPTF bromodomain Y147F = assay: ITC of H4K16ac peptide with BPTF bromodomain mutant Y147F; type: binding, human; details: Kd outside of the accurately measurable range, Figure 5D
[1] = system: PHD-bromo module F154A mutant; assay: FPA of PHD-bromo mutant F154A with histone peptides; type: binding, human; details: Figure 4B
BPTF bromodomain V108A = assay: ITC of H4K16ac peptide with BPTF bromodomain mutant V108A; type: binding, human; details: Kd outside of the accurately measurable range, Figure 5D
BPTF bromodomain D101A = assay: ITC of H4K16ac peptide with BPTF bromodomain mutant D101A; type: binding, human; details: not reliably quantifiable, Figure 5E
BPTF bromodomain W91A = assay: ITC of H4K16ac peptide with BPTF bromodomain mutant W91A; type: binding, human; details: not reliably quantifiable, Figure 5E
BPTF bromodomain = BPTF bromodomain (Homo sapiens, UniProt Q12830); type: binding; details: GST-tagged bromodomain, peptide array on modified cellulose scaffold
Summary of the method: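 Each acetylated peptide sits on a cellulose membrane, e.g. H4 residues 11–25 carrying a single ε-amine acetyl-lysine. […] Control and replicate blots were run. Spots that stained on the blot were retested for binding in solution.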

- binding of short peptide without DNA (BPTF PHD finger): bound effectively in the absence of DNA
Molecule: H3K4me3 peptide: short H3K4me3[1–8] peptide used for the DNA ruler, tested without DNA

Molecule: CC(/C=C/C(=O)NO)=C\[C@@H](C)C(=O)c1ccc(N(C)C)cc1 [trichostatin A]
- enrichment of H4K12ac mark (H4K12ac): substantial enrichment of the mark

Molecule: H4K16ac: histone H4 peptide (residues 11–25 on the array) acetylated on the ε-amine of lysine 16
- H4K16ac binding by Y147F bromodomain (BPTF bromodomain Y147F): modest binding deficits
- peptide binding to F154A mutant [1]: abolishes bromodomain binding of H4K16ac
- H4K16ac binding by V108A bromodomain (BPTF bromodomain V108A): modest binding deficits
- H4K16ac binding by D101A bromodomain (BPTF bromodomain D101A): more severe loss of affinity
- H4K16ac binding by W91A bromodomain (BPTF bromodomain W91A): more severe loss of affinity
- SPOT blot interaction / staining (BPTF bromodomain): reproducible staining

Molecule: unmodified counterpart: unmodified histone H4 peptide, without acetylation [reference compound]
- SPOT blot interaction / staining (BPTF bromodomain): displayed no detectable signal above background

- SPOT blot interaction / staining (BPTF bromodomain): reproducible staining
Molecule: H4K20ac: histone H4 peptide (residues 11–25 on the array) acetylated on the ε-amine of lysine 20
